This passage reports Ki, Km and Activity results from ChEMBL document CHEMBL2073777, “Characterization of ochratoxin A transport by human organic anion transporters” (Life Sci, 2001).

Structures are written as SMILES.

What all share (assay type): functional, cell-based
The target of data set [1] is T1, Organic anion transporter 3 (Homo sapiens, UniProt Q8TCC7).
T1 sequence (Q8TCC7 whole entry): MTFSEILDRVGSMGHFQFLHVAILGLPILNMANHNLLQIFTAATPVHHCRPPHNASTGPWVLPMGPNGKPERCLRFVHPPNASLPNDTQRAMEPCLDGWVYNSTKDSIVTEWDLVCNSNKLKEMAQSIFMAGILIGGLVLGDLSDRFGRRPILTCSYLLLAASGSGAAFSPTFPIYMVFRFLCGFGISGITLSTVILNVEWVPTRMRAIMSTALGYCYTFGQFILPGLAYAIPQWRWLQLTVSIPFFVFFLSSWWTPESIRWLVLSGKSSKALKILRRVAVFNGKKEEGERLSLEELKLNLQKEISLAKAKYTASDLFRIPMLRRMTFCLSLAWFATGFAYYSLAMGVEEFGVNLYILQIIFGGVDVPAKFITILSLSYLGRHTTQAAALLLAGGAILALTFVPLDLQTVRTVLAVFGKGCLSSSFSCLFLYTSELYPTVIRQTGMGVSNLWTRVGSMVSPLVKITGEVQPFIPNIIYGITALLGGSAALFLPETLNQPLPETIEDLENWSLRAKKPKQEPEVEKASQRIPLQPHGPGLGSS
The experiment in a line: TP_TRANSPORTER: inhibition of Ochratoxin A uptake in OAT3-expressing S2 cells.

The target of data set [2] is T2, OAT3 (Organic anion transporter 3) (Homo sapiens, UniProt Q8TCC7).
T2 sequence (Q8TCC7 whole entry): T1 sequence (Q8TCC7 whole entry)
Kind of data set: TP_TRANSPORTER: uptake in OAT3-expressing S2 cells. The conditions noted are these: mouse, S2 cells that express OAT3. The procedure, abridged:
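S2 proximal tubule cells from mice stably expressing human OAT3. [³H]-ochratoxin A uptake was followed over time and concentration, and the apparent Km was taken from the saturable uptake.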

The target in data set [3] is T1, Organic anion transporter 3. Kind of data set: TP_TRANSPORTER: inhibition of Ochratoxin A uptake (OTA: 1 uM, Aspartame: 200 uM) in OAT3-expressing S2 cells. The note with it: s2, 200 µM. The procedure, abridged: (§1)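 Mouse proximal tubule second-segment (S2) cells stably expressing human OAT1 or OAT3. Uptake of [³H]-labelled ochratoxin A was measured with and without added OAT substrates as inhibitors.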

For data set [4], the target named is T3, Solute carrier family 22 member 6 (Homo sapiens, UniProt Q4U2R8).
T3 sequence (Q4U2R8 whole entry): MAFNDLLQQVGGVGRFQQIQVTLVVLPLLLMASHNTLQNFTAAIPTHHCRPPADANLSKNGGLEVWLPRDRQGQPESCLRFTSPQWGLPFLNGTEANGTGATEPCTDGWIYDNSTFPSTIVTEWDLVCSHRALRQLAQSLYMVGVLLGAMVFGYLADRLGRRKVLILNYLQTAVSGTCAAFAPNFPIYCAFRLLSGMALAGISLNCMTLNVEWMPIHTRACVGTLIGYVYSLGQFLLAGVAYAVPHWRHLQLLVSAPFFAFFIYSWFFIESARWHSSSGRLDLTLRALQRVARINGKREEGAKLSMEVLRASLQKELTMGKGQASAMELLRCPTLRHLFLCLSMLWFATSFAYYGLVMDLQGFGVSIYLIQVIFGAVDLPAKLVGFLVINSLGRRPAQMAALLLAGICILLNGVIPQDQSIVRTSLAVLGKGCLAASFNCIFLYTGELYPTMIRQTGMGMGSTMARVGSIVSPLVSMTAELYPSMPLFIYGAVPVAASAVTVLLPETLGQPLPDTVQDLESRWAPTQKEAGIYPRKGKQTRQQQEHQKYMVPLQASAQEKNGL
The experiment in a line: TP_TRANSPORTER: inhibition of Ochratoxin A uptake (OTA: 1 uM, Aspartame: 200 uM) in OAT1-expressing S2 cells. The conditions noted are these: s2, 200 µM. A digest of the protocol:
as §1

In data set [5] the target is T1, Organic anion transporter 3. The experiment in a line: TP_TRANSPORTER: inhibition of Ochratoxin A uptake (OTA: 1 uM, Indomethacin: 200 uM) in OAT3-expressing S2 cells. The conditions noted are these: mouse, s2, 200 µM. A digest of the protocol:
as §1

Data set [6] has as its target T3, Solute carrier family 22 member 6. The experiment in a line: TP_TRANSPORTER: inhibition of Ochratoxin A uptake (OTA: 1 uM, Indomethacin: 200 uM) in OAT1-expressing S2 cells. The note with it: mouse, s2, 200 µM. The procedure, abridged: as §1
For data set [7], the target named is T1, Organic anion transporter 3. The experiment in a line: TP_TRANSPORTER: inhibition of Ochratoxin A uptake (OTA: 1 uM, PCG: 200 uM) in OAT3-expressing S2 cells. The note with it: mouse, s2, 200 µM. The procedure, abridged:
as §1

As usually defined, the Ki is a measure of affinity in units of concentration, obtained from inhibition or displacement. A high value points to lower affinity. Broadly, the Km is the concentration of substrate that gives half-maximal velocity.

Turning to `CC1=C2C(=CO[C@H](C)[C@H]2C)C(O)=C(C(=O)O)C1=O` [CITRININ], the inhibition constant (Ki) in data set [1] came to 15.4 µM.
As for `C[C@@H]1Cc2c(Cl)cc(C(=O)N[C@@H](Cc3ccccc3)C(=O)O)c(O)c2C(=O)O1` [3R14S-OCHRATOXIN A], in data set [2], the Km was 0.75 µM.
`COC(=O)[C@H](Cc1ccccc1)NC(=O)[C@@H](N)CC(=O)O`: the Activity entry in data set [3] and in data set [4] was “is not an inhibitor [-]” each time.
In the case of `COc1ccc2c(c1)c(CC(=O)O)c(C)n2C(=O)c1ccc(Cl)cc1` [INDOMETHACIN], the Activity entry was “inhibitor [(at a rough estimate) 15 % of control]” in data set [5] and “inhibitor [(at a rough estimate) 25 % of control]” in data set [6].
Molecule `CN1C(C(=O)Nc2ccccn2)=C(O)c2ccccc2S1(=O)=O` [PIROXICAM] showed a Ki in data set [1] of 4.88 µM.
In turn, `CCCCCCCC(=O)O` [OCTANOIC ACID] yielded a Ki in data set [1] of 8.6 µM.
In the case of `CC1(C)S[C@@H]2[C@H](NC(=O)Cc3ccccc3)C(=O)N2[C@H]1C(=O)O` [PENICILLIN G], the Activity entry in data set [7] was “inhibitor [(at a rough estimate) 35 % of control]”.
